# Data reported in ChEMBL document CHEMBL3414468, “N-benzoyl-1,5-benzothiazepine and its S-oxide as vasopressin receptor ligands: insight into the active stereochemistry around the seven-membered ring” (J Med Chem, 2015).
# Values joined by “and” are separate entries in the source; they are usually repeats but may differ in a detail not shown here. Equal values may be shown once.
# What was measured:
# [1] = target: T1, Vasopressin V1a receptor (Homo sapiens, UniProt P37288); experiment: Displacement of [3H]-(Arg8)-vasopressin from human vasopressin V1a receptor transfected in CHO cell membranes
# Method in brief: (§1)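 Competition binding of [3H](Arg8)-vasopressin to human V1a or V2 receptors. Ki is reported as the mean of duplicate measurements. Where no Ki was given, percent inhibition of radioligand binding was read at 10 μM test compound.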
# Target sequence in this assay (P37288 whole entry): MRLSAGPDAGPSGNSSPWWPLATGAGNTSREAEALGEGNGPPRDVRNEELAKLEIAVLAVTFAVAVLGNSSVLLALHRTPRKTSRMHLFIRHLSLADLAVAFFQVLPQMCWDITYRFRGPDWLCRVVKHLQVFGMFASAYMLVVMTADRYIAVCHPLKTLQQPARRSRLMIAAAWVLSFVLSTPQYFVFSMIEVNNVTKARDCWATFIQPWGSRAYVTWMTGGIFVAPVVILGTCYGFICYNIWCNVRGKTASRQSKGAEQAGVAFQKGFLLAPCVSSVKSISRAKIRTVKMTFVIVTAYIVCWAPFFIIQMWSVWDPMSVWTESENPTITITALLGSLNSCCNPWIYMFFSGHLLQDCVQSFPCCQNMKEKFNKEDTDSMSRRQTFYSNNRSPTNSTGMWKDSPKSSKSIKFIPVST
# [2] = target: T2, Vasopressin V2 receptor (Homo sapiens, UniProt P30518); experiment: Displacement of [3H]-(Arg8)-vasopressin from human vasopressin V2 receptor transfected in CHO cell membranes; method in brief: as §1
# [3] = target: T2, Vasopressin V2 receptor; experiment: Displacement of [3H]-(Arg8)-vasopressin from human vasopressin V2 receptor transfected in CHO cell membranes at 10 uM relative to control; method in brief: as §1
# [4] = target: T1, Vasopressin V1a receptor; experiment: Displacement of [3H]-(Arg8)-vasopressin from human vasopressin V1a receptor transfected in CHO cell membranes at 10 uM relative to control; method in brief: as §1
# Target sequence in this assay (P37288 whole entry, looked up): as the sequence (P37288 whole entry) above
# T2 sequence (P30518 whole entry): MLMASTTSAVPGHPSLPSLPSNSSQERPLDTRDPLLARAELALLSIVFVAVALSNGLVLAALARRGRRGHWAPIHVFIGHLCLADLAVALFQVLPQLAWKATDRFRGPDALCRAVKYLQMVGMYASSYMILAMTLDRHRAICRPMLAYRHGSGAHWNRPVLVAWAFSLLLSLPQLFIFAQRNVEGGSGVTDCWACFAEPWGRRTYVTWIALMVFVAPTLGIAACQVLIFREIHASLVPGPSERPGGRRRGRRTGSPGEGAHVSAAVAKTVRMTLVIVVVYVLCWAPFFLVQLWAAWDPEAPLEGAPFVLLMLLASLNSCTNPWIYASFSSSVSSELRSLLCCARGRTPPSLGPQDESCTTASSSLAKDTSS
Ki [1],Ki [2],inhibition [3] [%],inhibition [4] [%],SMILES
0.91 µM,0.87 µM,,,Cc1ccccc1C(=O)Nc1ccc(C(=O)N2CCC[S+]([O-])c3ccccc32)cc1 (racemic)
,,22,55,Cc1ccccc1C(=O)Nc1ccc(C(=O)N2CCC[S@@+]([O-])c3cccc(C)c32)cc1 (racemic)
,,48,,Cc1ccccc1C(=O)Nc1ccc(C(=O)N2CCC[S@@+]([O-])c3c(C)cccc32)cc1 (stereo in doubt; (+)) [listing 1 of 2 here]
0.55 µM,0.82 µM,,,Cc1ccccc1C(=O)Nc1ccc(C(=O)N2CCC[S@@+]([O-])c3ccccc32)cc1 (stereo in doubt; (-))
,,,57,Cc1ccccc1C(=O)Nc1ccc(C(=O)N2CCC[S@@+]([O-])c3ccccc32)cc1 (stereo in doubt; (+)) [listing 1 of 2 here]
,1.24 µM,,,Cc1ccccc1C(=O)Nc1ccc(C(=O)N2CCC[S@@+]([O-])c3ccccc32)cc1 (stereo in doubt; (+)) [listing 2 of 2 here]
0.0059 µM and 0.0044 µM and 0.013 µM,0.13 µM and 0.098 µM and 0.31 µM,,,Cc1ccccc1C(=O)Nc1ccc(C(=O)N2CCCN(C)c3cccc(C)c32)cc1
,,0,53,Cc1ccccc1C(=O)Nc1ccc(C(=O)N2CCC[S@@+]([O-])c3c(C)cccc32)cc1 (stereo in doubt; (-))
0.87 µM,,34,,Cc1ccccc1C(=O)Nc1ccc(C(=O)N2CCC[S+]([O-])c3c(C)cccc32)cc1 (racemic)
0.068 µM,0.021 µM,,,Cc1ccccc1C(=O)Nc1ccc(C(=O)N2CCCSc3ccccc32)cc1
0.037 µM and 0.019 µM and 0.147 µM,0.36 µM and 0.184 µM and 1.8 µM,,,Cc1ccccc1C(=O)Nc1ccc(C(=O)N2CCCSc3cccc(C)c32)cc1
0.048 µM,0.88 µM,,,Cc1ccccc1C(=O)Nc1ccc(C(=O)N2CCCSc3c(C)cccc32)cc1
0.66 µM,,,,Cc1ccccc1C(=O)Nc1ccc(C(=O)N2CCC[S@@+]([O-])c3c(C)cccc32)cc1 (stereo in doubt; (+)) [listing 2 of 2 here]
